Cl transport mod: KCC2 (human) Cl- transport modulation; B-score of Tl+ flux slope (higher = more flux/activation; lower = inhibition) at 10 µM; AID 1456; hit rate 2.2% among 190,000; Q9H2X9; KCC2 cells, thallium flux FluoZin-2 fluorescence;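 active = thallium flux slope and its plate-corrected score both differing from the plate sample mean at a set confidence after two filtering rounds, in either direction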;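 note: slope of fluorescence scaled to starting intensity during 10 to 20 s after thallium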
KCNK3 inh: human KCNK3 channel inhibition, primary screen; AID 602410; O14649; CHO-KCNK3 thallium flux, FluxOR fluorescence; hits give low values; B-score at 10 µM; hit rate 0.84% among 340,000;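 active = B-score under library mean minus 4 SD, starting fluorescence ratio at most library mean plus 5 SD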;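 note: more negative B-score means stronger inhibition of thallium flux through KCNK3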
KCNQ1 inh: blocks the human KCNQ1 potassium channel | P51787 | CHO-K1 KCNQ1, FluxOR thallium flux fluorescence; hits give high values | B-score at 10 µM | hit rate 1.3% among 310,000 | AID 2642;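 active = compounds whose thallium flux B-score, printed positive for inhibition, exceeds three library SD while starting fluorescence stays within three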;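 note: channel opened by potassium depolarization with thallium stimulus after 20 min compound exposure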
KCNQ1 pot: potentiates or activates the human KCNQ1 potassium channel; B-score at 10 µM; CHO-K1 KCNQ1, thallium flux FluxOR fluorescence; hits give high values; P51787; hit rate 0.35% among 310,000;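 active = fluorescence ratio B-score, a plate-corrected score, at least three library SD, with initial intensity B-score within 5 SD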
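Assay system: CHO-K1 cells stably expressing KCNQ1. Medium: assay buffer for compound exposure, DMSO matched across wells. Timing: 37 °C overnight plating, 90-min dark dye load, 20-min compound pretreatment. Signal: kinetic FluxOR fluorescence, 10 s baseline plus 110 s post-stimulus.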
KCNK9 block: human KCNK9 channel inhibition | HEK293 KCNK9, FluxOR thallium flux fluorescence; hits give low values | Q9NPC2 | hit rate 1.2% among 310,000 | B-score at 10 µM;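 active = ratio B-score over 3 SD below the library mean, with starting fluorescence within 5 SD of its mean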;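 note: negative B-score means less thallium flux so channel inhibition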
hERG rescue: compounds protecting human hERG from proarrhythmic drug block; Q12809; CHO-hERG, FluxOR thallium flux, dofetilide IC70 present; activation (rescue from dofetilide block), less the hit threshold, % at 10 µM; hit rate 0.51% among 310,000; AID 1511;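 active = activation above the mean of controls blocked by dofetilide plus 5 SD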;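 note: thallium influx through hERG after potassium depolarization seen as dye fluorescence rise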
KCNK9 block conf: human KCNK9 inhibitor confirmation; inhibition, % at 10 µM; shares compounds with KCNK9 block; hit rate 43% among 4,900; HEK293 KCNK9 cells, FluxOR thallium flux fluorescence;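 active = thallium signal inhibited by more than 5 SD of the compound-free buffer control wells, on both duplicate plates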;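 note: 0% = assay buffer control wells without compound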
Kir21 sel: selectivity of KCNK9 modulators against mouse Kir2.1. shares compounds with KCNK9 block. Kir2.1 cells, FluxOR thallium flux fluorescence. inhibition, % at 10 µM. hit rate 4% among 4,900. AID 492993;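 active = thallium signal drop more than 5 SD beyond the mean of the no-compound control wells, seen in both duplicate plates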;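 note: signal is fluorescence rise after thallium addition divided by baseline fluorescence; plate controls were assay buffer only for no effect and full block by chlorpromazine control for full effect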
Target sequence (P35561 whole entry, looked up): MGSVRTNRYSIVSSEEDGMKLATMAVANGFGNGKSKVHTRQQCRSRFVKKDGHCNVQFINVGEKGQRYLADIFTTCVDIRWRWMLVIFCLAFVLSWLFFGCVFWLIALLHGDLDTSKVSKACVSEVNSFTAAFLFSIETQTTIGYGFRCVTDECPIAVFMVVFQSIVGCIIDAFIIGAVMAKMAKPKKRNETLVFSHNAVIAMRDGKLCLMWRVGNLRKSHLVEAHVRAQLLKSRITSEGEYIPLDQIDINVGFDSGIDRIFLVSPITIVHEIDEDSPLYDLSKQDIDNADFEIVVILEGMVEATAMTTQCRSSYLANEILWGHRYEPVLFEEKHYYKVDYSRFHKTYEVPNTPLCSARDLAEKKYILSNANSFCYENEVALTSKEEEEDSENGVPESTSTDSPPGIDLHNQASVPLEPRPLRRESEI
HEK293 Tl ctr: non-induced cell nonspecific activity of KCNK9 modulators | shares compounds with KCNK9 block | non-induced KCNK9-HEK293, FluxOR thallium flux | inhibition, % at 10 µM | hit rate 40% among 4,900;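 active = thallium signal drop beyond 5 SD of the untreated control mean, on both duplicate plates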;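 note: plate controls were buffer only IC0 wells for no effect and SID17386958 at its maximal inhibitory level for full effect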
Starred values were filed as active, the others as inactive. Hits are enriched below; roughly 4.1% of the tested compounds scored in any of these assays.

How did COc1cccc(OC)c1OCCCCc1c(C)n[nH]c1C do in these assays?
Cl transport mod: 0.71; KCNK3 inh: inactive; KCNQ1 inh: inactive; KCNQ1 pot: inactive; KCNK9 block: inactive; hERG rescue: 1

How did Cc1ccc(NC(=O)C(Nc2cccc(C)c2)c2ccccc2)cc1 (stereo not drawn) do in these assays?
Cl transport mod: 0.03; KCNK3 inh: inactive; KCNQ1 inh: inactive; KCNQ1 pot: inactive; KCNK9 block: inactive; hERG rescue: -10; KCNK9 block conf: 33%*; Kir21 sel: inactive; HEK293 Tl ctr: 32%*

Results for O=C(CCCn1cnc([N+](=O)[O-])n1)Nc1cccc(O)c1 ?
Cl transport mod: 0.3; KCNK3 inh: inactive; KCNQ1 inh: inactive; KCNQ1 pot: inactive; KCNK9 block: inactive; hERG rescue: -4

How did O=C(CC1SC(N2CCCCC2)=NC1=O)Nc1cccc(C(=O)N2CCCC(C(F)(F)F)C2)c1 (stereo not drawn) do in these assays?
KCNK3 inh: inactive

How did CC(=O)c1ccc(N2CCN(C(=O)CNS(=O)(=O)c3ccc4c(c3)OCCCO4)CC2)c(F)c1 do in these assays?
KCNK3 inh: inactive

Results for COC(=O)c1sccc1NC(=S)N1CCN(c2ccc(F)cc2)CC1 ?
Cl transport mod: -1.9; KCNK3 inh: inactive; KCNQ1 inh: inactive; KCNQ1 pot: inactive; KCNK9 block: -9.7*; hERG rescue: -9; KCNK9 block conf: inactive; Kir21 sel: inactive; HEK293 Tl ctr: 32%*

How did CC1(C)Cc2c(cnn2-c2ccccc2)C(NC(=O)c2ccoc2)C1 (stereo not drawn) do in these assays?
KCNK3 inh: inactive; KCNQ1 inh: inactive; KCNQ1 pot: inactive; KCNK9 block: inactive; hERG rescue: -11

What do the screens show for `CCOC(=O)c1c(NC(C)=O)sc2c1CCN(Cc1ccccc1)C2`?
KCNK3 inh: inactive; KCNQ1 inh: inactive; KCNQ1 pot: inactive; KCNK9 block: inactive; hERG rescue: -10

Results for C/C(Cc1ccccc1)=N\NC(=O)c1ccc(F)cc1 ?
Cl transport mod: -0.86; KCNK3 inh: inactive; KCNQ1 inh: inactive; KCNQ1 pot: inactive; KCNK9 block: inactive; hERG rescue: -8

Results for N#Cc1ccccc1OCc1nnc(-c2ccccc2Br)o1 ?
KCNK3 inh: inactive; KCNQ1 inh: inactive; KCNQ1 pot: inactive; KCNK9 block: inactive; hERG rescue: -10

Results for OC(Cc1cccnc1)c1ccccc1 (stereo not drawn) ?
KCNK3 inh: inactive

What do the screens show for `COc1cc(N2CCCC2)c(OC)cc1/C=C(/C#N)c1ccc(F)cc1`?
Cl transport mod: -2.8; KCNK3 inh: inactive; KCNQ1 inh: 7*; KCNQ1 pot: inactive; KCNK9 block: -12*; hERG rescue: -15; KCNK9 block conf: 50%*; Kir21 sel: inactive; HEK293 Tl ctr: 66%*

What do the screens show for `CN(C)CCn1c(=O)n(-c2cccc(Cl)c2)c(=O)c2c3c(sc21)CCCCC3`?
Cl transport mod: 0.73; KCNK3 inh: inactive; KCNQ1 inh: inactive; KCNQ1 pot: inactive; KCNK9 block: inactive; hERG rescue: -12; KCNK9 block conf: inactive; Kir21 sel: inactive; HEK293 Tl ctr: inactive

What do the screens show for `CCCN(CCC)CCOc1cc(C)ccc1C(C)C`?
Cl transport mod: 0.0071; KCNK3 inh: inactive; KCNQ1 inh: inactive; KCNQ1 pot: inactive; KCNK9 block: inactive; hERG rescue: -6

From PubChem
